{
  "source": "paper PMC12399195",
  "about": "(Acta Pharmaceutica Sinica. B, 2025)",
  "key": {"[1]": {"molecular_target": "T1, Notum (Homo sapiens, UniProt Q6P988)", "T1 sequence (Q6P988 20-496)": "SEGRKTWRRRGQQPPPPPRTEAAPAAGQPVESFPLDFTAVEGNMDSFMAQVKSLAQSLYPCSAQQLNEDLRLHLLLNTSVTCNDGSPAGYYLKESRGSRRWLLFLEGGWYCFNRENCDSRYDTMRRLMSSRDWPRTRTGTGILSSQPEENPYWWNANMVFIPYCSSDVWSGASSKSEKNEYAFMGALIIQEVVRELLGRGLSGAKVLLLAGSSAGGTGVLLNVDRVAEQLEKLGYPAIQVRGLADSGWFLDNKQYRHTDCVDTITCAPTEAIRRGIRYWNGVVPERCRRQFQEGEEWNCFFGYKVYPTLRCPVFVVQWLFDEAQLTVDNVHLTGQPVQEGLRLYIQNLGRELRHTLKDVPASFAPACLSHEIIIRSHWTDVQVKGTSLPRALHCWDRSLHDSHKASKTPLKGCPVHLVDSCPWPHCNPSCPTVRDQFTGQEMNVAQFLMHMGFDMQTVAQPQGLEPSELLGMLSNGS", "assay": "Notum inhibition assay, DO as fluorogenic substrate", "assay_type": "biochemical"}, "[2]": {"system": "DXMS-induced osteoporotic mice", "assay": "In vivo anti-osteoporosis test in DXMS-induced osteoporotic mice", "set-up": "species or system C57BL/6J mice", "settings": "for effect on weight loss induced by DXMS: five weeks", "outline": "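Male C57BL/6J mice (6 weeks) were held SPF at 25 ± 2 °C, 50 ± 10% humidity and 12 h/12 h light/dark, with 7 days acclimatisation. They were randomised into five groups. DXMS was given i.p. at 2.5 mg/kg, five times weekly for five weeks. Test compound was dosed orally daily; PTH1–34 was given i.p. After five weeks, serum, femurs and tibias were collected. Serum ALP, OT/BGT, OPG and Col-1A1 were measured by ELISA kits. Data are mean ± SD.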"}, "[3]": {"system": "MC3T3-E1 cells", "assay": "ALP staining, osteoblast differentiation in DXMS-challenged MC3T3-E1 cells", "assay_type": "cell-based", "settings": "7 days", "outline": "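MC3T3-E1 cells were kept in DMEM with 10% FBS and 1% penicillin–streptomycin at 37 °C under 5% CO₂. Cells were seeded at 2×10^3 cells/well and grown 24 h, then switched to inducible medium. DXMS and test compound were added together for seven days, with medium changed every two days. Cells were fixed 15 min in 4% paraformaldehyde at room temperature, PBS-washed, BCIP/NBT ALP-stained, imaged and quantified.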"}, "[4]": {"system": "healthy mice", "assay": "Toxicity test in healthy mice", "assay_type": "in vivo, C57BL/6J mice", "settings": "200 mg/kg oral"}, "[5]": {"system": "MC3T3-E1 cells", "assay": "Cell viability", "assay_type": "cell-based", "settings": "for cytotoxicity towards MC3T3-E1 cells: 0–20 μmol/L, 96 h"}, "[6]": {"molecular_target": "T1, Notum", "assay": "Notum inhibition assay, OPTS as substrate", "assay_type": "biochemical"}, "[7]": {"system": "CYPs", "settings": "phase I metabolic systems, GSH trapping"}, "[8]": {"settings": "cited from earlier work"}, "[9]": {"molecular_target": "T2, F268G Notum (Homo sapiens, UniProt Q6P988, F268G)", "T2 sequence (Q6P988 20-496 F268G)": "T1 sequence (Q6P988 20-496) with F249G", "assay": "Inhibition of DO hydrolysis in F268G Notum mutant", "assay_type": "biochemical"}, "[10]": {"assay": "Tissue distribution in mice after gavage", "assay_type": "in vivo, C57BL/6J mice", "outline": "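Twenty male C57BL/6J mice (6 weeks, 18–20 g) were randomised into four groups: control, 1 h, 2 h and 3 h. Test compound in 0.5% CMC-Na was given once by gavage. Mice were anaesthetised at 0, 1, 2 or 3 h, and blood and organs including femur were removed. Samples were centrifuged at 20,000 × g, 4 °C, 30 min, and compound concentration was determined by LC–MS/MS.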"}, "[11]": {"system": "MC3T3-E1 cells", "assay": "Alizarin red S staining, calcification in DXMS-challenged MC3T3-E1 cells", "assay_type": "cell-based", "settings": "DXMS-challenged (200 μmol/L) MC3T3-E1 cells, 21 days"}, "[12]": {"system": "Wnt/β-catenin signaling", "assay_type": "cell-based", "settings": "DXMS-challenged MC3T3-E1 cells, 7 days"}, "[13]": {"settings": "5-MP 20 and 40 mg/kg oral daily, PTH 100 μg/kg/day i.p."}, "[14]": {"settings": "IC50 (DO as probe), Notum-catalyzed DO hydrolysis"}, "[15]": {"settings": "distal and mid-femur, vs DXMS-challenged mice"}, "[16]": {"settings": "distal femur, DXMS-challenged mice"}},
  "note": "Substitutions are numbered along the chain they refer to.",
  "data": [
    {"compound": "O=c1oc2cc(O)ccc2c2oc3cc(O)ccc3c12", "note": "[Coumestrol]", "values": [
      {"measurement": "IC50", "setting": "[1]", "value": "12800 ± 2440", "unit": "nM"}
    ]},
    {"compound": "PTH: parathyroid hormone 1–34, positive drug for treating osteoporosis (SVSEIQLMHNLGKHLNSMERVEWLRKKLQDVHNF; Parathyroid hormone; UniProt P01270 32-65, looked up, fragment) [reference compound]", "values": [
      {"measurement": "effect on weight loss induced by DXMS", "setting": "[2]; [13]", "value": "neither PTH (positive control for osteoporosis) nor 5-MP (20 and 40 mg/kg) could significantly reverse the weight loss"}
    ]},
    {"compound": "COc1c2occc2cc2ccc(=O)oc12", "note": "[8-Methoxypsoralen]", "values": [
      {"measurement": "IC50", "setting": "[1]", "value": "9450 ± 1380", "unit": "nM"}
    ]},
    {"compound": "O=c1ccc2cc3ccoc3cc2o1", "note": "[Psoralen]", "values": [
      {"measurement": "effect on ALP levels (osteoblast differentiation)", "setting": "[3]", "value": "relatively weak"},
      {"measurement": "body weight", "setting": "[4]; 14 consecutive days, mice", "value": "decreased significantly"},
      {"measurement": "death of mice", "setting": "[4]; 14 consecutive days, mice", "value": "no death was observed"},
      {"measurement": "organ injury (H&E, pathological examination)", "setting": "[4]; 14 consecutive days, mice", "value": "varying degrees of organ injury"},
      {"measurement": "organ coefficients of the heart, liver and kidney", "setting": "[4]; 14 days, vs control", "value": "remarkably elevated"},
      {"measurement": "serum levels of ALP, CREA, UREA and TG", "setting": "[4]; 14 days, vs control", "value": "elevate"},
      {"measurement": "serum levels of AST and ALT", "setting": "[4]; 14 days, vs control", "value": "elevated"},
      {"measurement": "cytotoxicity towards MC3T3-E1 cells", "setting": "[5]", "value": "weak cytotoxicity"},
      {"measurement": "IC50", "setting": "[1]; [14]", "value": "108 ± 10.4", "unit": "nM"},
      {"measurement": "IC50", "setting": "[6]", "value": "99.9 ± 10.8", "unit": "nM"}
    ]},
    {"compound": "O=c1ccc2ccc3occc3c2o1", "note": "[Isopsoralen]", "values": [
      {"measurement": "effect on ALP levels (osteoblast differentiation)", "setting": "[3]", "value": "relatively weak"},
      {"measurement": "body weight", "setting": "[4]; 14 consecutive days, mice", "value": "significantly decreased"},
      {"measurement": "death of mice", "setting": "[4]; 14 consecutive days, mice", "value": "the mice began to die"},
      {"measurement": "organ injury (H&E, pathological examination)", "setting": "[4]; 14 consecutive days, mice", "value": "varying degrees of organ injury"},
      {"measurement": "organ coefficients of the heart, liver and kidney", "setting": "[4]; 14 days, vs control", "value": "remarkably elevated"},
      {"measurement": "serum levels of AST and ALT", "setting": "[4]; 14 days, vs control", "value": "elevated"},
      {"measurement": "serum levels of CK, UREA and TG", "setting": "[4]; 14 days, vs control", "value": "decrease"},
      {"measurement": "cytotoxicity towards MC3T3-E1 cells", "setting": "[5]", "value": "weak cytotoxicity"},
      {"measurement": "IC50", "setting": "[1]; [14]", "value": "72.7 ± 5.03", "unit": "nM"},
      {"measurement": "IC50", "setting": "[6]", "value": "71.9 ± 11", "unit": "nM"},
      {"measurement": "formation of reactive intermediates", "setting": "[7]", "value": "metabolically bioactivated by CYPs to generate reactive intermediates"}
    ]},
    {"compound": "COc1c2ccoc2cc2oc(=O)ccc12", "note": "[5-MP, 5-methoxypsoralen]", "values": [
      {"measurement": "effect on weight loss induced by DXMS", "setting": "[2]; [13]", "value": "neither PTH (positive control for osteoporosis) nor 5-MP (20 and 40 mg/kg) could significantly reverse the weight loss"},
      {"measurement": "serum levels of osteogenic markers (ALP, OT/BGT, OPG, Col-1A1)", "setting": "[2]; 5-MP 20 and 40 mg/kg oral daily, PTH 100 μg/kg/day i.p., vs DXMS", "value": "substantially increased"},
      {"measurement": "bone volume fraction (BV/TV) and bone mineral density (BMD)", "setting": "[2]; [15]", "value": "significantly enhanced"},
      {"measurement": "trabecular and cortical bone thickness (micro-CT)", "setting": "[2]; [15]", "value": "significantly improved"},
      {"measurement": "immunofluorescence signals of Notum in cortical bone tissues", "setting": "[2]; [16]", "value": "significantly decreased"},
      {"measurement": "immunofluorescence signals of Notum in marrow cavity", "setting": "[2]; [16]", "value": "hardly decrease"},
      {"measurement": "new bone formation (double labeling)", "setting": "[2]; tibia, vs DXMS-challenged group", "value": "active new bone formation"},
      {"measurement": "effect on ALP levels (osteoblast differentiation)", "setting": "[3]", "value": "dose-dependently mitigate the reduced ALP levels"},
      {"measurement": "half-life (t1/2)", "setting": "[8]", "value": 4.21, "unit": "h"},
      {"measurement": "organ injury (H&E, pathological examination)", "setting": "[4]; 14 consecutive days, mice", "value": "no organ injury was observed"},
      {"measurement": "overall mortality rate", "setting": "[4]; 14 consecutive days, mice", "value": 0, "unit": "%"},
      {"measurement": "serological indicators of organ injury (ALT, AST, CK, CREA)", "setting": "[4]; 14 days, vs control", "value": "no significant difference"},
      {"measurement": "serum levels of TC and TG", "setting": "[4]; 14 days, vs control", "value": "decreased"},
      {"measurement": "spleen coefficient", "setting": "[4]; 14 days, vs control", "value": "slight decline"},
      {"measurement": "organ coefficient", "setting": "[4]; 14 days, vs control, except spleen", "value": "no significant difference"},
      {"measurement": "IC50", "setting": "[9]", "value": 1210, "unit": "nM"},
      {"measurement": "concentration at 2 h", "setting": "[10]; male, C57BL/6J, mouse, femur, po, 40 mg/kg", "value": 8.3, "unit": "nM"},
      {"measurement": "concentration at 3 h", "setting": "[10]; male, C57BL/6J, mouse, plasma, po, 40 mg/kg", "value": 44.6, "unit": "nM"},
      {"measurement": "tissue distribution", "setting": "[10]; single oral dose 40 mg/kg, mice", "value": "high exposure in the plasma and the liver"},
      {"measurement": "cytotoxicity towards MC3T3-E1 cells", "setting": "[5]", "value": "weak cytotoxicity"},
      {"measurement": "Ki", "setting": "[1]", "value": 23.5, "unit": "nM"},
      {"measurement": "IC50", "setting": "[1]; [14]", "value": "18.7 ± 2.08", "unit": "nM"},
      {"measurement": "inhibition manner", "setting": "[1]; inhibition kinetics, DO hydrolysis", "value": "competitive"},
      {"measurement": "IC50", "setting": "[6]", "value": "11.2 ± 0.6", "unit": "nM"},
      {"measurement": "Ki", "setting": "[6]", "value": 15.1, "unit": "nM"},
      {"measurement": "inhibition manner", "setting": "[6]; inhibition kinetics, OPTS hydrolysis", "value": "competitive"},
      {"measurement": "effect on intracellular calcification (ARS staining)", "setting": "[11]", "value": "significantly reversed the intracellular calcium loss"},
      {"measurement": "formation of reactive intermediates", "setting": "[7]", "value": "did not detect reactive intermediates"},
      {"measurement": "mRNA levels of Notum, GSK3β, β-catenin, OPN and RUNX2", "setting": "[12]", "value": "significantly reversed the abnormal mRNA levels"}
    ]},
    {"compound": "C[C@@H]1C[C@H]2[C@@H]3CCC4=CC(=O)C=C[C@]4(C)[C@@]3(F)[C@@H](O)C[C@]2(C)[C@@]1(O)C(=O)CO", "note": "[DXMS, dexamethasone, reference compound]", "values": [
      {"measurement": "cells diminished", "setting": "[5]; 200 μmol/L", "value": "approximately 50%"}
    ]}
  ]
}
